SMILES strings stand for the structures. Activity calls are given as the source filed them. No cut-off for these calls is given here.

The target in assay [1] is Epidermal growth factor receptor (Homo sapiens) (UniProt P00533). Description: Inhibition of EGFR (unknown origin) at 100 nM relative to control.
The target in assay [2] is Fibroblast growth factor receptor 2 (Homo sapiens) (UniProt P21802). Kind of assay: Inhibition of FGFR2 in human SNU-16 cells assessed as decrease in ERK phosphorylation at 25 to 200 nM after 2 hrs by Western blot analysis. The class given is cell-based. The method in brief: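 SNU-16 cells exposed to compound for 2 h at 37 °C, lysed in 1× SDS sample buffer, resolved by 10% SDS-PAGE and blotted to nitrocellulose; probed for phospho-FGFR, FGFR2, phospho-ERK, ERK and GAPDH, then HRP anti-rabbit or anti-mouse IgG; enhanced chemiluminescence detection.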
Fibroblast growth factor receptor 2 (Homo sapiens), sequence (P21802 22-821 limits assumed): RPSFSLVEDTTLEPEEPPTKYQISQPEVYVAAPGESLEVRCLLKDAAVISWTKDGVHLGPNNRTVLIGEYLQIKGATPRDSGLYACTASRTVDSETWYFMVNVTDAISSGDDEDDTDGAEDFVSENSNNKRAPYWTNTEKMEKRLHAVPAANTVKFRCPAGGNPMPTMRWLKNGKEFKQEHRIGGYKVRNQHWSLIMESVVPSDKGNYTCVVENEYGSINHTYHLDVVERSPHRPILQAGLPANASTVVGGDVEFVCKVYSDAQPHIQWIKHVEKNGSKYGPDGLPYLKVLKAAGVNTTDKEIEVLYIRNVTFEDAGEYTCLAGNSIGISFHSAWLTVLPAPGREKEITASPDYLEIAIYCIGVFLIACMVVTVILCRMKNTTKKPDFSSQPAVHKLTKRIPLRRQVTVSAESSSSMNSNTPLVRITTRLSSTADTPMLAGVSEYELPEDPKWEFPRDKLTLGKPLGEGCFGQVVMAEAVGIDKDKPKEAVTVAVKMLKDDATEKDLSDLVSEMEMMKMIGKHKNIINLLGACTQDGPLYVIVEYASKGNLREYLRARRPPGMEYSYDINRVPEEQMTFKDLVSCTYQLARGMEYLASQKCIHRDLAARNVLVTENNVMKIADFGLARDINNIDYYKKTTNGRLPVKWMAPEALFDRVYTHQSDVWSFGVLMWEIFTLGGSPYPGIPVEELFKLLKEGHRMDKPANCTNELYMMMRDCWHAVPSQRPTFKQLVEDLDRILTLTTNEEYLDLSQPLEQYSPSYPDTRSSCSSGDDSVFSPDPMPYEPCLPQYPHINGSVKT

The target of assay [3] is Receptor-type tyrosine-protein kinase FLT3 (Homo sapiens) (UniProt P36888). Description: Inhibition of FLT-3 (unknown origin) at 100 nM relative to control. The method in brief:
(§1)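 Purified recombinant kinase domains run in ELISA on precoated poly(Glu,Tyr) 4:1 (20 µg/mL) with 10 µM ATP in 50 mM HEPES pH 7.4, 50 mM MgCl2, 0.5 mM MnCl2, 0.2 mM Na3VO4, 1 mM DTT; 1% DMSO control; 60 min at 37 °C. Phosphotyrosine read by PY99 antibody, HRP anti-mouse IgG, OPD/H2O2 at 490 nm; inhibition = [1−A490/A490control]×100%; two separate experiments.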

The subject of another assay is NCI-H1581. Kind of assay: Antitumor activity against human NCI-H1581 cells xenografted in nude mouse assessed as tumor growth inhibition at 10 mg/kg, po qd for 7 to 10 days relative to control. The class given is functional. Conditions: read-out: TGI. The gist of the method:
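Female nude mice, 4-6 weeks old. NCI-H1581 cells (5×10^6 in 200 µL) injected s.c., grown to 700-800 mm³, then 1-mm³ fragments implanted s.c. by trocar. At 100-150 mm³ animals were randomized (vehicle n=12, treated n=6) and dosed orally once daily for 7 days. Tumours measured twice weekly, volume = length×width²/2. TGI calculated from change in tumour volume versus vehicle on the final day, with Student's t-test.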

In assay [4] the target is Voltage-gated inwardly rectifying potassium channel KCNH2 (Homo sapiens, UniProt Q12809). Kind of assay: Inhibition of human ERG by automated patch clamp electrophysiology assay. The method in brief:
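Automated patch clamp electrophysiology on the hERG channel.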

The target of assay [5] is Cyclin-dependent kinase 4 (Homo sapiens) (UniProt P11802). Kind of assay: Inhibition of CDK4 (unknown origin) at 100 nM relative to control.
The target in assay [6] is Macrophage colony-stimulating factor 1 receptor (Homo sapiens) (UniProt P07333). Kind of assay: Inhibition of CSF-1R (unknown origin) at 100 nM relative to control.
Assay [7] concerns the target Vascular endothelial growth factor receptor 2 (Homo sapiens) (UniProt P35968). Kind of assay: Inhibition of VEGFR2 (unknown origin) at 100 nM relative to control. The method in brief:
(§2)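 ELISA with purified recombinant kinase on plates precoated with poly(Glu,Tyr) 4:1 at 20 µg/mL. ATP 10 µM in HEPES pH 7.4 buffer with MgCl2, MnCl2, Na3VO4 and DTT. Run 60 min at 37 °C. Detected with anti-phosphotyrosine PY99, HRP secondary antibody and o-phenylenediamine, read at 490 nm. Inhibition % = [1 − A490/A490 control]×100. 1% DMSO as negative control.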

The target in assay [8] is Cyclin-dependent kinase 1 (Homo sapiens) (UniProt P06493). Description: Inhibition of CDK1 (unknown origin) at 1000 nM relative to control.
Cyclin-dependent kinase 1 (Homo sapiens), sequence (P06493 whole entry, looked up, the tested form may be a part): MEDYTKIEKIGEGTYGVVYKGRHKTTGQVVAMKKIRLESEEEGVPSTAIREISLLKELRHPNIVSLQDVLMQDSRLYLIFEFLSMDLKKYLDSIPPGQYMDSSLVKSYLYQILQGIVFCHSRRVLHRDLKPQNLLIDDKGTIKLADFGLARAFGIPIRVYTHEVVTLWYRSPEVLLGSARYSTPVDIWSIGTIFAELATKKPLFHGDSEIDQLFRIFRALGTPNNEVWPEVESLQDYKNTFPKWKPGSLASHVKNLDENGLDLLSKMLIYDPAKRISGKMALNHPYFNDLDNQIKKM
Assay [9] has as its system T1, Discoidin domain-containing receptor 2 (Homo sapiens), Q16832 [I638F].
T1 sequence (whole entry): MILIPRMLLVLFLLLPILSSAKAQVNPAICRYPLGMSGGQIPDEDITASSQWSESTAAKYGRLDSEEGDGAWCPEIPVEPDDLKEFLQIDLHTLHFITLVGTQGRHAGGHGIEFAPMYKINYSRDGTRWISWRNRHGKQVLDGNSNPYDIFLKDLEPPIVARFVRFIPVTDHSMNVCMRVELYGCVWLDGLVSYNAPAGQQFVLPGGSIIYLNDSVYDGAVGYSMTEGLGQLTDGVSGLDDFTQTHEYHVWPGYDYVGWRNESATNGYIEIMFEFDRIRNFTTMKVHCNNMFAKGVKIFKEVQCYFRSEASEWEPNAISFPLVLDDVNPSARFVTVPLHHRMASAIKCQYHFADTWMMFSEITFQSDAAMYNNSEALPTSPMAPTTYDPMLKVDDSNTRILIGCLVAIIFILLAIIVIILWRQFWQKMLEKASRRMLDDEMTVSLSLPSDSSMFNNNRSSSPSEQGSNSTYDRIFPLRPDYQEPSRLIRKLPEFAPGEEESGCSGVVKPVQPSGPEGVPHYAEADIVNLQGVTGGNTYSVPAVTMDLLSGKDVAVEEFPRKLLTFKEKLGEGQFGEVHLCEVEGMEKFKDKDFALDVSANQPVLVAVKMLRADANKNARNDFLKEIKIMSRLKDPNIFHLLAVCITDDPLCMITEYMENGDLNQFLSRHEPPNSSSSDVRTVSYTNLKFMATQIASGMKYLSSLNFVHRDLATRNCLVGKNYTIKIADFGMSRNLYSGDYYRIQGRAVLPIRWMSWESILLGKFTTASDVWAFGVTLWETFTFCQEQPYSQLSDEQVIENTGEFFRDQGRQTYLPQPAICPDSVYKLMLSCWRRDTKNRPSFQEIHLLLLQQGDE
Description: Inhibition of DDR2 I638F mutant in human NCI-H2286 cells assessed as decrease in AKT phosphorylation at […] after 2 hrs by Western blot analysis. It is filed as cell-based. The method in brief: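 NCI-H2286 cells exposed to compound for 2 h at 37 °C and lysed in SDS sample buffer. Lysates run on 10% SDS-PAGE and blotted to nitrocellulose. Membranes probed for phospho- and total DDR2, ERK and Akt, with GAPDH as loading control, and detected by HRP secondary antibody and enhanced chemiluminescence.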

The target of assay [10] is Cyclin-dependent kinase 1 (Homo sapiens) (UniProt P06493). Description: Inhibition of CDK1 (unknown origin) at 10 nM relative to control.
Assay [11] has as its target Vascular endothelial growth factor receptor 1 (Homo sapiens) (UniProt P17948). Description: Inhibition of VEGFR1 (unknown origin) at 10 nM relative to control. The method in brief:
as §2

Assay [12] deals with Tyrosine-protein kinase ABL1 (Homo sapiens) (UniProt P00519). Kind of assay: Inhibition of ABL (unknown origin) at 1000 nM relative to control.
In assay [13] the target is Receptor tyrosine-protein kinase erbB-4 (Homo sapiens) (UniProt Q15303). Kind of assay: Inhibition of ErbB4 (unknown origin) at 10 nM relative to control. The method in brief:
as §1

Assay [14] deals with Receptor tyrosine-protein kinase erbB-2 (Homo sapiens) (UniProt P04626). Kind of assay: Inhibition of ErbB2 (unknown origin) at 100 nM relative to control. The gist of the method:
as §1

The next assay relates to SNU-16. Description: Antiproliferative activity against FGFR2 amplified human SNU16 cells after 72 hrs by CCK8 assay. Particulars: SNU-16, 72 h. It is filed as functional, cell-based. The method in brief:
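Cells seeded at low density in growth medium and compounds added the next day. Incubated 72 h, then proliferation read by sulforhodamine B, MTT or CCK-8. IC50 obtained by four-parameter concentration-response curve fitting.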

Receptor tyrosine-protein kinase erbB-4 (Homo sapiens), sequence (Q15303 whole entry): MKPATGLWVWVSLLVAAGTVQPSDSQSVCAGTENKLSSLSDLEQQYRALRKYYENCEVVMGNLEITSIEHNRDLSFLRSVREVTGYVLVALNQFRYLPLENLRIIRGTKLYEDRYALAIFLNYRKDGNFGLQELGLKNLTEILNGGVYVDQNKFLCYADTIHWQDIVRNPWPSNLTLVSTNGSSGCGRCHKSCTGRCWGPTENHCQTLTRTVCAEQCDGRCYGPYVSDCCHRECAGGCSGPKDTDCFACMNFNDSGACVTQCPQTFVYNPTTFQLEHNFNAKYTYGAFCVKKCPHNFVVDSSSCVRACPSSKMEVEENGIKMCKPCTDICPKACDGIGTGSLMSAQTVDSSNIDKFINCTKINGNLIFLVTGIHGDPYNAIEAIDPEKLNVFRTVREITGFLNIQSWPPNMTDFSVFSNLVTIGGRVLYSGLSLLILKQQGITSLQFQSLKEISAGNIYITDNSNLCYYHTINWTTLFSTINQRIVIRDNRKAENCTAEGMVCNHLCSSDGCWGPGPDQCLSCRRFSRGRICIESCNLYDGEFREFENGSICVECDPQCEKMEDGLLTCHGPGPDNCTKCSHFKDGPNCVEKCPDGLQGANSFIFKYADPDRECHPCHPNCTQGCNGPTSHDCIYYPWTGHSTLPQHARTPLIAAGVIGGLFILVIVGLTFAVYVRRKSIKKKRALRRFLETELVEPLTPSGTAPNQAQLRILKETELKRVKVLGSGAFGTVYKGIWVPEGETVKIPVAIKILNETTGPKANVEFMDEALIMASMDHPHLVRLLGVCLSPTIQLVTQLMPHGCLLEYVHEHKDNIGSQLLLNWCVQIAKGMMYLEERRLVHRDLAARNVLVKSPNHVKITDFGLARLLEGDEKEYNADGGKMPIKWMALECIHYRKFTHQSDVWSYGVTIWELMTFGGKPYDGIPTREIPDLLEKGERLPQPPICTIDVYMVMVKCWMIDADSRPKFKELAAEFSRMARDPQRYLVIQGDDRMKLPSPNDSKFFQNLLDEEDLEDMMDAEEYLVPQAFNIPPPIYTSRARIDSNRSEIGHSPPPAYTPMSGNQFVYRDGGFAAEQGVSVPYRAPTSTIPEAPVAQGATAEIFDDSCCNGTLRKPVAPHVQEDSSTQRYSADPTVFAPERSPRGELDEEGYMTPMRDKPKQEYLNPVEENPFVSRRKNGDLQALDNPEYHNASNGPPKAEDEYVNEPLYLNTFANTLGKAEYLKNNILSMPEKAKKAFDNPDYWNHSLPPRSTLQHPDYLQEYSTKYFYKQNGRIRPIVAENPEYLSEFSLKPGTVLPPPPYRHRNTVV
Voltage-gated inwardly rectifying potassium channel KCNH2, sequence (Q12809 whole entry): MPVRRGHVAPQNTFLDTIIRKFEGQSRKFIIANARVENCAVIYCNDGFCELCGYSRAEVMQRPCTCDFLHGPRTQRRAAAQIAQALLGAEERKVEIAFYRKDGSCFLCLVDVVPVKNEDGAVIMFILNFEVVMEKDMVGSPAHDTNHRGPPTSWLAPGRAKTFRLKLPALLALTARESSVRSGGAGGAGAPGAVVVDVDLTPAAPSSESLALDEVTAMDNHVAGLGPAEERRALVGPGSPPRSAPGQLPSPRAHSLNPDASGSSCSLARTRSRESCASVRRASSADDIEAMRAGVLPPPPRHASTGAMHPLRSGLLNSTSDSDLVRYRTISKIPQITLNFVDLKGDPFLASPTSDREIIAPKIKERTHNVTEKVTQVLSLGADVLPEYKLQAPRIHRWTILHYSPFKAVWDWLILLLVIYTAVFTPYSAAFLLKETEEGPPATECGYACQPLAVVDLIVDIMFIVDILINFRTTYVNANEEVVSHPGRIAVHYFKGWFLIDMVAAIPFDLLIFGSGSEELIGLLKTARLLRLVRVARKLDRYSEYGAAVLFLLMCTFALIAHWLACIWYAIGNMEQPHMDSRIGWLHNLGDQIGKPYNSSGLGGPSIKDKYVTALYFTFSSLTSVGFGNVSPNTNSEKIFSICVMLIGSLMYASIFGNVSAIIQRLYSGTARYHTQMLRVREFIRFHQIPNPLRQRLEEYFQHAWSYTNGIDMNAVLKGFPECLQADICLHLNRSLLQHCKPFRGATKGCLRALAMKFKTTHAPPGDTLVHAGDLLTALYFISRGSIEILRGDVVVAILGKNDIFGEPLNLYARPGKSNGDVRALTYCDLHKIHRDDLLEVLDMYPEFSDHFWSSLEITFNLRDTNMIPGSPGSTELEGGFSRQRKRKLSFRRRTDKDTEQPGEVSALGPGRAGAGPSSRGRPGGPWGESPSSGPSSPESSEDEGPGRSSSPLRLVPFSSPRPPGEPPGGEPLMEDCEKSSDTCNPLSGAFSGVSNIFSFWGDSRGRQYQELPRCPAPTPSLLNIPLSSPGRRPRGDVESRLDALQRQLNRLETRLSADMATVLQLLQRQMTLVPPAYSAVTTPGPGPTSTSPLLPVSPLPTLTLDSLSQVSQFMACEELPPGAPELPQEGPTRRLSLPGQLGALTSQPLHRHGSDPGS
Vascular endothelial growth factor receptor 1 (Homo sapiens), sequence (P17948 whole entry): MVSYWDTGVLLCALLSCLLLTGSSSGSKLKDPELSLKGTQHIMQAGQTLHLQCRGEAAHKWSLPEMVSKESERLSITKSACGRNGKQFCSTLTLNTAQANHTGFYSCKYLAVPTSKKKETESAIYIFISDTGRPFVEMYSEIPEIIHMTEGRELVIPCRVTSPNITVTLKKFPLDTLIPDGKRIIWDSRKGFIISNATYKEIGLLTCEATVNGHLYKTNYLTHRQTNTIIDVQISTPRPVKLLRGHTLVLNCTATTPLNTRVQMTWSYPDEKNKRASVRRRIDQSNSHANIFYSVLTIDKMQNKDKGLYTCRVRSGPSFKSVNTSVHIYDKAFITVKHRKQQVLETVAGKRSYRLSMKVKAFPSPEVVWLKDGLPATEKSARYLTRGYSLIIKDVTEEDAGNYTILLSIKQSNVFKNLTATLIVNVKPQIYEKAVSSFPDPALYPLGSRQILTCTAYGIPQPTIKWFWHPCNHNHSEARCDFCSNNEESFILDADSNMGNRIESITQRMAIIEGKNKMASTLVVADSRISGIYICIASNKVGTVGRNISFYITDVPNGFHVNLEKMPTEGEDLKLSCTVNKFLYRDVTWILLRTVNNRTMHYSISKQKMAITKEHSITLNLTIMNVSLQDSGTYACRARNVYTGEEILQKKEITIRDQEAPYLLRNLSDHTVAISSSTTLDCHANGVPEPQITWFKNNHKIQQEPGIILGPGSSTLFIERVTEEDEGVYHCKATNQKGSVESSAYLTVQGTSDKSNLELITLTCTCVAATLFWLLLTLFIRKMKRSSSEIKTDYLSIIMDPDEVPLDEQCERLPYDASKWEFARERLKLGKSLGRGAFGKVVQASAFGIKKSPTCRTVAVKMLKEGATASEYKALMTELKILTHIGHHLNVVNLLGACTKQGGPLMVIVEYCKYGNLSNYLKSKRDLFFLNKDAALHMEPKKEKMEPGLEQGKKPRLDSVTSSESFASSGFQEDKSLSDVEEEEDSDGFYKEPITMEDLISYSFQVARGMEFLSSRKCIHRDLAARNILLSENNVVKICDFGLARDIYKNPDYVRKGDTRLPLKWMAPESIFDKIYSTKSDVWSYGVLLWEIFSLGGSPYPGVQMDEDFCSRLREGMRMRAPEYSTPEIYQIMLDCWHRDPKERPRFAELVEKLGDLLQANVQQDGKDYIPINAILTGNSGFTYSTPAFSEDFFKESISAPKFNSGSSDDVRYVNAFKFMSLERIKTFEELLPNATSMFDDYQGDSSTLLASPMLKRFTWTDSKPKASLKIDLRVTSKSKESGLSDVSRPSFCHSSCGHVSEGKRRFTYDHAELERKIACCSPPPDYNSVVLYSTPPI

On to `Cc1ccc(C(=O)Nc2cccc(C(F)(F)F)c2)cc1-c1ccc2c(-c3cnn(C4CC4)c3)n[nH]c2c1`, for which the inhibition in [1] stood at 33.9%; in assay [3] it was 80.6%; in [5] it was 6.8%; in assay [6] it was 83.4%; in assay [7] it was 99.2%; in assay [8], 5.6%. The inhibition in assay [10] is -0.1%; in [11], 25.8%; in assay [12] it was 100%; in assay [13] it was 0%; in [14] it was 5.6%. In addition, the inhibition entry in [2] and in assay [9] was “Active” in each case. Besides, in the assay with NCI-H1581, the inhibition in vivo at 10 mg/kg was 59.7%. In addition, the 50% inhibitory concentration (IC50) in assay [4] was more than 40000 nM; in the assay with SNU-16 it was 93.4 nM.

These data come from ChEMBL document CHEMBL4411287, “Discovery and optimization of a series of 3-substituted indazole derivatives as multi-target kinase inhibitors for the treatment of lung squamous cell carcinoma” (Eur J Med Chem, 2019).
